Converted amounts (≈) assume the structure as drawn.
Assays:
Type in all cases: physicochemical
[1] = Solubility of compound at pH 7.4; settings: buffer
[2] = Saturated solubility of compound in ethanol
[3] = Saturated solubility of compound in isopropanol
[4] = Saturated solubility of compound in benzyl alcohol
[5] = Saturated solubility of compound in phenoxy ethanol
[6] = Saturated solubility of compound in dimethyl isosorbide
[7] = Saturated solubility of compound in propylene glycol
[8] = Saturated solubility of compound in transcutol p
[9] = Saturated solubility of compound in oleyl-alcohol
[10] = Saturated solubility of compound in glycerin
[11] = Saturated solubility of compound in isopropyl myristate
[12] = Saturated solubility of compound in crodamol-GTC
[13] = Saturated solubility of compound in water
Procedure, shortened: (§1)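 Saturated solubility in the named medium (water or buffer at the stated pH), reported in mg ml−1. Levels below the detection limit are reported as BLOQ.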

[14] = Saturated solubility of compound in buffer at pH 3.5; procedure, shortened: as §1
[15] = Saturated solubility of compound in buffer at pH 4.5; procedure, shortened: as §1
[16] = Saturated solubility of compound in buffer at pH 5.5; procedure, shortened: as §1
[17] = Saturated solubility of compound in buffer at pH 7; procedure, shortened: as §1

solubility [1]	solubility thermodynamic [2]	solubility thermodynamic [3]	solubility [4]	solubility thermodynamic [5]	solubility [6]	solubility thermodynamic [7]	solubility thermodynamic [8]	solubility thermodynamic [9]	solubility thermodynamic [10]	solubility thermodynamic [11]	solubility thermodynamic [12]	solubility ([13]; buffer, BLD = below limit of detection)	solubility [14]	solubility [15]	solubility thermodynamic [16]	solubility thermodynamic [17]	solubility ([6]; BLD = below limit of detection)	solubility ([13]; water, read-out: solubility)	Compound
11.5 µg/mL (≈ 28.6 µM)	300 µg/mL (≈ 745 µM)	400 µg/mL (≈ 994 µM)	2200 µg/mL (≈ 5470 µM)	2200 µg/mL (≈ 5470 µM)	82300 µg/mL (≈ 204000 µM)	28400 µg/mL (≈ 70600 µM)	44800 µg/mL (≈ 111000 µM)	100 µg/mL (≈ 248 µM)	500 µg/mL (≈ 1240 µM)	100 µg/mL (≈ 248 µM)	200 µg/mL (≈ 497 µM)	Bld	100 µg/mL (≈ 248 µM)	100 µg/mL (≈ 248 µM)	100 µg/mL (≈ 248 µM)	100 µg/mL (≈ 248 µM)	–	–	Cc1nc(N(C)C(=O)Cc2ccc(-c3ccccn3)cc2)sc1S(N)(=O)=O [PRITELIVIR]
–	700 µg/mL	–	2000 µg/mL	10700 µg/mL	–	4700 µg/mL	1300 µg/mL	–	13100 µg/mL	–	–	–	1300 µg/mL	400 µg/mL	200 µg/mL	–	Bld	1200 µg/mL	CS(=O)(=O)O.Cc1nc(N(C)C(=O)Cc2ccc(-c3ccccn3)cc2)sc1S(N)(=O)=O [PRITELIVIR MESYLATE]

— ChEMBL document CHEMBL4354791, “Different solid forms for optimizing route of administration of the herpes drug Pritelivir” (Medchemcomm, 2019)
